In ChEMBL document CHEMBL1156681, “Synthesis, anti-bacterial, anti-asthmatic and anti-diabetic activities of novel N-substituted-2-(4-phenylethynyl-phenyl)-1H-benzimidazoles and N-substituted 2[4-(4,4-dimethyl-thiochroman-6-yl-ethynyl)-phenyl)-1H-benzimidazoles” (2008):
Values after ≈ are worked out from the molar mass of the structure shown. Active and inactive are the calls of the source. The rule behind the calls is not given here.

Assays:
Salmonella typhimurium [1] = assay: Antibacterial activity against Salmonella Typhimurium at 500 ug/ml after 48 hrs by tube dilution method; format: functional, organism-based; conditions: Salmonella enterica subsp. enterica serovar Typhimurium
Method in brief: (§1)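 Compounds dissolved in DMSO and tested by tube dilution at […]. Tubes were incubated at 37 °C for 48 h. Growth was scored against the DMSO control as poor, medium or confluent (no inhibition). MIC was taken from the dilution series. Cephalexin served as the reference antibacterial and DMSO as the solvent control.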

[2] = target: Dipeptidyl peptidase 4 (Homo sapiens) (UniProt P27487); assay: Inhibition of human recombinant DPP4 at 0.3 uM after 30 mins relative to control
Method in brief: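 Recombinant human DPP-IV (10 ng) was run in 25 mM Tris pH 7.4, 140 mM NaCl, 10 mM KCl and 1% BSA with Gly-Pro-AMC substrate. Compounds in DMSO were added, and AMC release was followed kinetically at 30 °C for 30 min (ex 380 / em 460 nm). Percent inhibition was calculated against the solvent-only control.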

Staphylococcus aureus [3] = assay: Antibacterial activity against Staphylococcus aureus at 10 ug/ml after 48 hrs by tube dilution method; format: functional, organism-based; method in brief: as §1
Staphylococcus aureus [4] = assay: Antibacterial activity against Staphylococcus aureus at 500 ug/ml after 48 hrs by tube dilution method; format: functional, organism-based; method in brief: as §1
Salmonella typhimurium [5] = assay: Antibacterial activity against Salmonella Typhimurium after 48 hrs by tube dilution method; format: functional, Salmonella enterica subsp. enterica serovar Typhimurium; conditions: Salmonella enterica; method in brief: as §1
Staphylococcus aureus [6] = assay: Antibacterial activity against Staphylococcus aureus at 1 ug/ml after 48 hrs by tube dilution method; format: functional, organism-based; method in brief: as §1
Salmonella typhimurium [7] = assay: Antibacterial activity against Salmonella Typhimurium at 100 ug/ml after 48 hrs by tube dilution method; format: functional, organism-based; conditions: Salmonella enterica subsp. enterica serovar Typhimurium; method in brief: as §1
Staphylococcus aureus [8] = assay: Antibacterial activity against Staphylococcus aureus at 0.1 ug/ml after 48 hrs by tube dilution method; format: functional, organism-based; method in brief: as §1
Salmonella typhimurium [9] = assay: Antibacterial activity against Salmonella Typhimurium at 1 ug/ml after 48 hrs by tube dilution method; format: functional, organism-based; conditions: Salmonella enterica subsp. enterica serovar Typhimurium; method in brief: as §1
[10] = target: T1, Tyrosine-protein phosphatase non-receptor type 1 (Homo sapiens) (UniProt P18031); assay: Inhibition of human recombinant PTP1B at 30 uM after 30 mins relative to control
T1 sequence (whole entry): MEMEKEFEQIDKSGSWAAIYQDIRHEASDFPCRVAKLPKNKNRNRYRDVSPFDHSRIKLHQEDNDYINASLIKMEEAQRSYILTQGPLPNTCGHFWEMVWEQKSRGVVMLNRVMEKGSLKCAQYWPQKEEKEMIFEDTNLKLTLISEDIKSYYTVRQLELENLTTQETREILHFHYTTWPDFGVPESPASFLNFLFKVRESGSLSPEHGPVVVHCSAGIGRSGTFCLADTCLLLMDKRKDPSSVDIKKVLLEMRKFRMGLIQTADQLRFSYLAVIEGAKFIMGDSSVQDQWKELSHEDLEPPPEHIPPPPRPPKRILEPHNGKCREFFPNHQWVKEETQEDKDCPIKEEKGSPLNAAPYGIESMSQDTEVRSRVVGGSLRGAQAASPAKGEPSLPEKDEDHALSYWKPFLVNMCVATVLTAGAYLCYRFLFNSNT
Method in brief: (§2)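 In-house human recombinant PTP-1B (~35 ng) was assayed with p-nitrophenyl phosphate in 25 mM Hepes, 3 mM DTT and 1 mM EDTA, pH 7.4, with DMSO at ≤1%. Absorbance at 405 nm was monitored continuously at 30 °C for 30 min, then NaOH was added and 405 nm read again. Activity was expressed as % of control, and % inhibition as 100 minus activity.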

Salmonella typhimurium [11] = assay: Antibacterial activity against Salmonella Typhimurium at 10 ug/ml after 48 hrs by tube dilution method; format: functional, organism-based; conditions: Salmonella enterica subsp. enterica serovar Typhimurium; method in brief: as §1
[12] = target: T2, Phosphodiesterase 4 (Homo sapiens) (UniProt P27815+Q08499+Q07343+Q08493); assay: Inhibition of human PDE4 at 1 uM after 20 mins; format: protein assay
Staphylococcus aureus [13] = assay: Antibacterial activity against Staphylococcus aureus after 48 hrs by tube dilution method; format: functional; method in brief: as §1
Staphylococcus aureus [14] = assay: Antibacterial activity against Staphylococcus aureus at 100 ug/ml after 48 hrs by tube dilution method; format: functional, organism-based; method in brief: as §1
Salmonella typhimurium [15] = assay: Antibacterial activity against Salmonella Typhimurium at 0.1 ug/ml after 48 hrs by tube dilution method; format: functional, organism-based; conditions: Salmonella enterica subsp. enterica serovar Typhimurium; method in brief: as §1
Staphylococcus aureus [16] = assay: Antibacterial activity against Staphylococcus aureus at 200 ug/ml after 48 hrs by tube dilution method; format: functional, organism-based; method in brief: as §1
Salmonella typhimurium [17] = assay: Antibacterial activity against Salmonella Typhimurium at 200 ug/ml after 48 hrs by tube dilution method; format: functional, organism-based; conditions: Salmonella enterica subsp. enterica serovar Typhimurium; method in brief: as §1
[18] = target: T1, Tyrosine-protein phosphatase non-receptor type 1 (Homo sapiens); assay: Inhibition of human recombinant PTP1B at 0.3 uM after 30 mins relative to control; method in brief: as §2
[19] = target: T2, Phosphodiesterase 4 (Homo sapiens); conditions: 0.075 uM

Chain of Dipeptidyl peptidase 4 (Homo sapiens) (P27487 whole entry, looked up): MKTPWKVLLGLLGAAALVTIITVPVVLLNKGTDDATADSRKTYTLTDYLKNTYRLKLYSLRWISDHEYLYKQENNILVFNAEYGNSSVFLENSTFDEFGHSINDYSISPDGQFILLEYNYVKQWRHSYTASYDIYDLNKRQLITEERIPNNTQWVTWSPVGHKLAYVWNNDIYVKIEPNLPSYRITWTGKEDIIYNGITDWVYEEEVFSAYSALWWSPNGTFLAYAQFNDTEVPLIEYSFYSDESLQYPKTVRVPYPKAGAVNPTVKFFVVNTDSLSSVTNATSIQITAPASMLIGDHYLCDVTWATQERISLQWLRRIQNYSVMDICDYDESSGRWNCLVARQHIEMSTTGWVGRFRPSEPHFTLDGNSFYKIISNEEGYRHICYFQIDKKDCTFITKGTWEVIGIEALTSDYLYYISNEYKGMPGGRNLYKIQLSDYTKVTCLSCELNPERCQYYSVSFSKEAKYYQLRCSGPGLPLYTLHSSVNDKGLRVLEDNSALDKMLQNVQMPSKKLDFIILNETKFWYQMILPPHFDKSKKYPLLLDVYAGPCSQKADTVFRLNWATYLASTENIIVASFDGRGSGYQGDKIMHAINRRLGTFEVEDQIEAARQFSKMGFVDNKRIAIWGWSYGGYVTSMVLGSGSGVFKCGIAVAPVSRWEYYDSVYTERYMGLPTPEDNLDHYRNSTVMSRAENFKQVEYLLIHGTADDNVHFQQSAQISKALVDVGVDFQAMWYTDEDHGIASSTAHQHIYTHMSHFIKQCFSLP

CC(C)COC(=O)n1c(-c2ccc(C#Cc3ccccc3)cc2)nc2ccccc21
Activity (Salmonella typhimurium [1]): Active
inhibition [2]: 0%
Activity (Staphylococcus aureus [3]): inactive
Activity (Staphylococcus aureus [4]): Active
MIC (Salmonella typhimurium [5]): 500 mg/L (≈ 1270 µM)
Activity (Staphylococcus aureus [6]): inactive
Activity (Salmonella typhimurium [7]): inactive
Activity (Staphylococcus aureus [8]): inactive
Activity (Salmonella typhimurium [9]): inactive
inhibition [10]: 17.4%
Activity (Salmonella typhimurium [11]): inactive
inhibition [12]: 17.2%
MIC (Staphylococcus aureus [13]): 500 mg/L (≈ 1270 µM)
Activity (Staphylococcus aureus [14]): inactive
Activity (Salmonella typhimurium [15]): inactive

CC1=C(C(=O)O)N2C(=O)[C@@H](NC(=O)[C@H](N)c3ccccc3)[C@H]2SC1 [CEPHALEXIN ANHYDROUS]
Activity (Salmonella typhimurium [1]): Active
Activity (Staphylococcus aureus [3]): Active
Activity (Staphylococcus aureus [4]): Active
Activity (Staphylococcus aureus [16]): Active
Activity (Salmonella typhimurium [17]): Active
MIC (Salmonella typhimurium [5]): 200 mg/L (≈ 576 µM)
Activity (Staphylococcus aureus [6]): inactive
Activity (Staphylococcus aureus [8]): inactive
Activity (Salmonella typhimurium [9]): inactive
MIC (Staphylococcus aureus [13]): 10 mg/L (≈ 28.8 µM)
Activity (Staphylococcus aureus [14]): Active
Activity (Salmonella typhimurium [15]): inactive

CCCCOC(=O)n1c(-c2ccc(C#Cc3ccccc3)cc2)nc2ccccc21
Activity (Salmonella typhimurium [1]): Active
inhibition [2]: 0%
Activity (Staphylococcus aureus [3]): inactive
Activity (Staphylococcus aureus [4]): Active
MIC (Salmonella typhimurium [5]): 500 mg/L (≈ 1270 µM)
Activity (Staphylococcus aureus [6]): inactive
Activity (Salmonella typhimurium [7]): inactive
Activity (Staphylococcus aureus [8]): inactive
Activity (Salmonella typhimurium [9]): inactive
inhibition [10]: 5.84%
Activity (Salmonella typhimurium [11]): inactive
inhibition [12]: 16.2%
MIC (Staphylococcus aureus [13]): 500 mg/L (≈ 1270 µM)
Activity (Staphylococcus aureus [14]): inactive
Activity (Salmonella typhimurium [15]): inactive

CCn1c(-c2ccc(C#Cc3ccccc3)cc2)nc2ccccc21
Activity (Salmonella typhimurium [1]): Active
inhibition [2]: 0%
Activity (Staphylococcus aureus [3]): inactive
Activity (Staphylococcus aureus [4]): Active
MIC (Salmonella typhimurium [5]): 500 mg/L (≈ 1550 µM)
Activity (Staphylococcus aureus [6]): inactive
Activity (Salmonella typhimurium [7]): inactive
Activity (Staphylococcus aureus [8]): inactive
Activity (Salmonella typhimurium [9]): inactive
inhibition [10]: 2.2%
Activity (Salmonella typhimurium [11]): inactive
inhibition [12]: 13.5%
MIC (Staphylococcus aureus [13]): 500 mg/L (≈ 1550 µM)
Activity (Staphylococcus aureus [14]): inactive
Activity (Salmonella typhimurium [15]): inactive

C=C(O)CN(c1ccccc1C(=O)O)C(CCC(=O)N[C@@H](CCSC)C(=O)O)CNC(=O)C(Cc1cccc(CC)c1)NC(C)=O (some centres undefined)
inhibition [18]: 49.1%

COc1ccc([C@]2(C#N)CC[C@@H](C(=O)O)CC2)cc1OC1CCCC1
inhibition [19]: 45.3%
